SMILES strings stand for the structures. Values after ≈ are worked out from the molar mass of the structure shown.

Series [1] deals with Leishmania infantum. As to the kind of experiment: Antileishmanial activity against Leishmania infantum zymodeme MON-1 promastigotes assessed as parasite survival at 10 to 100 ug/ml after 48 hrs. In kind it is functional. In short, it runs like this: (§1)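 Log-phase promastigotes from 26 °C Schneider's Drosophila medium with 10% heat-inactivated FCS, pH 7.2, adjusted to 5×10^6 parasites/mL. Compounds in DMSO (≤1% v/v) at 10–100 µg/mL, incubated at 26 °C. Surviving promastigotes counted in a Neubauer chamber and compared with drug-free controls.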

Series [2] can be described thus: Therapeutic index, ratio of TC50 for mouse RAW264.7 cells to EC50 for Leishmania infantum zymodeme MON-1 axenic amastigotes after 48 hrs. The note with it: read-out: TI. In short, it runs like this: (§2)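 Index calculated as TC50 on RAW 264.7 macrophages (MTT assay) divided by EC50 on L. infantum promastigotes or axenic amastigotes, using the same incubation time (24 or 48 h) for both.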

The subject of series [3] is Leishmania infantum. As to the kind of experiment: Antileishmanial activity against Leishmania infantum zymodeme MON-1 axenic amastigotes assessed as parasite survival after 48 hrs. Format: functional, organism-based. Particulars: zymodeme MON-1, 48 h. In short, it runs like this:
(§3)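 Axenic amastigotes grown cell-free at 37 °C, 5% CO2 in MAA/20 (modified medium 199 with Hank's salts, tryptocasein, glucose, glutamine, NaHCO3, hemin, 25 mM HEPES, pH 6.5, 20% heat-inactivated FBS). Compounds in DMSO (≤1% v/v) at 10–100 µg/mL, 37 °C. Viability read after TO-PRO-3 staining (10 min, room temperature) by ImageStream imaging cytometry, ≥10,000 events per sample.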

Series [4] is described as follows: Therapeutic index, ratio of TC50 for mouse RAW264.7 cells to EC50 for Leishmania infantum zymodeme MON-1 promastigotes after 48 hrs. The note with it: read-out: TI. In short, it runs like this: as §2
Series [5] is described as follows: Cytotoxicity against mouse RAW264.7 cells after 48 hrs by MTT assay. In kind it is cell-based. Particulars: read-out: TC50. In short, it runs like this: (§4)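 RAW 264.7 cells in RPMI 1640 with L-glutamine, 10% FBS and penicillin/streptomycin, seeded at 1×10^5 cells/well and left to adhere overnight at 37 °C, 5% CO2. Compounds at 10, 50 and 100 µg/mL, 37 °C. MTT (5 mg/mL) added for 4 h, formazan dissolved in DMSO, A540 read. Survival expressed as percent of untreated control, in triplicate. TC50 taken as the 50% macrophage-death concentration.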

Series [6] has as its system Leishmania infantum. As to the kind of experiment: Antileishmanial activity against Leishmania infantum zymodeme MON-1 promastigotes assessed as parasite survival after 48 hrs. Format: functional, organism-based. The note with it: zymodeme MON-1, 48 h. The essentials:
as §1

Series [7] in a line: Therapeutic index, ratio of TC50 for mouse RAW264.7 cells to EC50 for Leishmania infantum zymodeme MON-1 axenic amastigotes. The note with it: read-out: TI. The essentials:
as §2

The subject of series [8] is Leishmania infantum. As to the kind of experiment: Antileishmanial activity against Leishmania infantum zymodeme MON-1 axenic amastigotes assessed as parasite survival after 24 hrs. In kind it is functional, organism-based. The note with it: zymodeme MON-1, 24 h. In short, it runs like this:
as §3

Series [9] in a line: Therapeutic index, ratio of TC50 for mouse RAW264.7 cells to EC50 for Leishmania infantum zymodeme MON-1 promastigotes after 24 hrs. The note with it: read-out: TI. In short, it runs like this:
as §2

The nature of series [10]: Cytotoxicity against mouse RAW264.7 cells after 24 hrs by MTT assay. In kind it is cell-based. Particulars: read-out: TC50. The essentials: as §4
On the technique in general: Tetrazolium assays rely on reduction of a dye to a coloured formazan, in cell work by metabolically active cells.

Series [11] relates to Leishmania infantum. Description: Antileishmanial activity against Leishmania infantum zymodeme MON-1 promastigotes assessed as parasite survival after 24 hrs. In kind it is functional, organism-based. The note with it: zymodeme MON-1, 24 h. The essentials: as §1

The term EC50 denotes the concentration giving half of the maximal effect. The EC95 is the point of the concentration-response curve where the effect stands at 95%. Regarding `Cc1ccc([C@@H]2CC(=O)C[C@@H](c3ccc(C)cc3)C23C(=O)Nc2ccccc23)cc1`, the Activity in the series with Leishmania infantum [1] was more than 74%. Further, the values for the selectivity ratio at 48 h in series [2] and in series [4] were 20.3 and 18.7, respectively. Besides, the EC50 in the series with Leishmania infantum [3] was 1.9 µg/mL (≈ 4.8 µM); in the series with Leishmania infantum [6] it was 2 µg/mL (≈ 5.06 µM); in the series on Leishmania infantum [8], 5.9 µg/mL (≈ 14.9 µM); in the series on Leishmania infantum [11], 6.1 µg/mL (≈ 15.4 µM). Further, the 95% effect concentration (EC95) with Leishmania infantum [3] was found to be 69.9 µg/mL (≈ 177 µM); in the series with Leishmania infantum [6] it was 71.4 µg/mL (≈ 181 µM); in the series on Leishmania infantum [8] it was 69.4 µg/mL (≈ 175 µM); with Leishmania infantum [11], 72.1 µg/mL (≈ 182 µM). In addition, in series [5], the CC50 at 48 h amounted to 38.6 µg/mL (≈ 97.6 µM). Moreover, in [7], the selectivity ratio is 10.6. For the same compound, in series [9], the selectivity ratio at 24 h stood at 10.2. The CC50 at 24 h in [10] was 62.8 µg/mL (≈ 159 µM).

As for `COc1ccc([C@@H]2CC(=O)C[C@@H](c3ccc(OC)cc3)C23C(=O)Nc2ccccc23)cc1`, the Activity in the series on Leishmania infantum [1] is listed as more than 74%. In addition, the selectivity ratio at 48 h in [2] was found to be 3.4; in series [4], 3.1. Further, the EC50 was found to be 15.1 µg/mL (≈ 35.3 µM) in the series with Leishmania infantum [3], 16.2 µg/mL (≈ 37.9 µM) with Leishmania infantum [6], 21 µg/mL (≈ 49.1 µM) with Leishmania infantum [8] and 23.9 µg/mL (≈ 55.9 µM) in the series with Leishmania infantum [11]. The concentration for an effect of 95% (EC95) is 74.8 µg/mL (≈ 175 µM) with Leishmania infantum [3], 75.2 µg/mL (≈ 176 µM) in the series on Leishmania infantum [6], 79.3 µg/mL (≈ 185 µM) in the series with Leishmania infantum [8] and 82.4 µg/mL (≈ 193 µM) in the series on Leishmania infantum [11]. Moreover, the CC50 at 48 h in series [5] was determined as 51 µg/mL (≈ 119 µM). In addition, in series [7], the selectivity ratio is 3.8. The selectivity ratio at 24 h in [9] came to 3.3. Moreover, in series [10], the CC50 at 24 h was 80.5 µg/mL (≈ 188 µM).

In the case of `O=C1C[C@@H](c2ccc(Cl)cc2)C2(C(=O)Nc3ccccc32)[C@H](c2ccc(Cl)cc2)C1`, the Activity with Leishmania infantum [1] is listed as more than 74%. For the same compound, the selectivity ratio at 48 h in series [2] was 4.4; in series [4], 4.2. The EC50 in the series with Leishmania infantum [3] came out at 4.9 µg/mL (≈ 11.2 µM); in the series on Leishmania infantum [6] it was 5.1 µg/mL (≈ 11.7 µM); in the series on Leishmania infantum [8], 21 µg/mL (≈ 48.1 µM); in the series on Leishmania infantum [11], 23.4 µg/mL (≈ 53.6 µM). The 95% effect concentration (EC95) in the series with Leishmania infantum [3] amounted to 69.9 µg/mL (≈ 160 µM); in the series on Leishmania infantum [6], 72.1 µg/mL (≈ 165 µM); with Leishmania infantum [8], 75.2 µg/mL (≈ 172 µM); in the series with Leishmania infantum [11], 77.1 µg/mL (≈ 177 µM). Moreover, in [5], the CC50 at 48 h worked out at 21.3 µg/mL (≈ 48.8 µM). Besides, the selectivity ratio in series [7] was 2.1. The selectivity ratio at 24 h in series [9] is 1.8. The CC50 at 24 h in series [10] is 44 µg/mL (≈ 101 µM).

For `O=C(CC(c1ccc(Cl)cc1)C1C(=O)Nc2ccccc21)c1ccccc1` (stereo not drawn), the results for the selectivity ratio at 48 h in series [2] and in series [4] were 3.5 and 3, respectively. In addition, the EC50 was 10.1 µg/mL (≈ 26.9 µM) with Leishmania infantum [3], 11.5 µg/mL (≈ 30.6 µM) in the series with Leishmania infantum [6], 18.5 µg/mL (≈ 49.2 µM) in the series on Leishmania infantum [8] and 19.7 µg/mL (≈ 52.4 µM) in the series with Leishmania infantum [11]. Besides, the concentration for an effect of 95% (EC95) with Leishmania infantum [3] turned out to be 70.2 µg/mL (≈ 187 µM); in the series with Leishmania infantum [6] it was 73.6 µg/mL (≈ 196 µM); in the series with Leishmania infantum [8], 74 µg/mL (≈ 197 µM); in the series with Leishmania infantum [11], 76.5 µg/mL (≈ 204 µM). Moreover, the CC50 at 48 h in series [5] was 35 µg/mL (≈ 93.1 µM). Also, the selectivity ratio in series [7] was 2. Besides, in [9], the selectivity ratio at 24 h is 1.8. In addition, in series [10], the CC50 at 24 h was determined as 36.9 µg/mL (≈ 98.2 µM).

Consider `O=C(CC(c1cccc(Cl)c1)C1C(=O)Nc2ccccc21)c1ccccc1` (stereo not drawn), for which the selectivity ratio at 48 h was 9.3 in series [2] and 8.8 in series [4]. Besides, the EC50 amounted to 12.5 µg/mL (≈ 33.3 µM) in the series on Leishmania infantum [3], 13.2 µg/mL (≈ 35.1 µM) in the series on Leishmania infantum [6], 30.5 µg/mL (≈ 81.1 µM) in the series on Leishmania infantum [8] and 31.6 µg/mL (≈ 84.1 µM) with Leishmania infantum [11]. Besides, the EC95 in the series on Leishmania infantum [3] stood at 71.5 µg/mL (≈ 190 µM); in the series on Leishmania infantum [6] it was 74 µg/mL (≈ 197 µM); in the series on Leishmania infantum [8], 80.2 µg/mL (≈ 213 µM); with Leishmania infantum [11], 85.5 µg/mL (≈ 227 µM). Further, the CC50 at 48 h in series [5] was found to be 116 µg/mL (≈ 309 µM). The selectivity ratio in series [7] was 6.3. In addition, the selectivity ratio at 24 h in [9] came to 6.1. For the same compound, the CC50 at 24 h in series [10] is 193 µg/mL (≈ 514 µM).

Regarding `O=C1C[C@@H](c2ccccc2)C2(C(=O)Nc3ccccc32)[C@H](c2ccccc2)C1`, in the series with Leishmania infantum [1], the Activity is more than 74%. For the same compound, the selectivity ratio at 48 h was determined as 11.4 in [2] and 9.4 in series [4]. The EC50 with Leishmania infantum [3] is 5.7 µg/mL (≈ 15.5 µM); in the series with Leishmania infantum [6] it was 6.9 µg/mL (≈ 18.8 µM); with Leishmania infantum [8] it was 28.5 µg/mL (≈ 77.6 µM); in the series on Leishmania infantum [11], 29.8 µg/mL (≈ 81.1 µM). For the same compound, the EC95 came out at 74.1 µg/mL (≈ 202 µM) in the series with Leishmania infantum [3], 73.2 µg/mL (≈ 199 µM) in the series on Leishmania infantum [6], 78.3 µg/mL (≈ 213 µM) in the series with Leishmania infantum [8] and 86.1 µg/mL (≈ 234 µM) with Leishmania infantum [11]. For the same compound, the CC50 at 48 h in series [5] is 65.2 µg/mL (≈ 177 µM). For the same compound, in [7], the selectivity ratio turned out to be 3.1. The selectivity ratio at 24 h in series [9] was found to be 2.9. Also, the CC50 at 24 h in series [10] is 88.8 µg/mL (≈ 242 µM).

The values are drawn from ChEMBL document CHEMBL3102842, “Direct synthesis of C3-mono-functionalized oxindoles from N-unprotected 2-oxindole and their antileishmanial activity” (Bioorg Med Chem, 2014).
